Published values collected from several papers.
Compare with care: the assays were run in different laboratories.
Cell line: HT-29
Observed: cell growth or viability

SMILES | test | setting | measurement | result
Cc1cc(C)n(C(=S)[S][Au][PH](CCCCCC[PH]([Au][S]C(=S)n2nc(C)cc2C)(c2ccccc2)c2ccccc2)(c2ccccc2)c2ccccc2)n1 |  |  | GI50 | 458 nM
CCN(CC)CCNC(=O)c1c(C)[nH]c(/C=C2\C(=O)Nc3ccc(F)cc32)c1C |  | 30 µM | inhibition | 59.5%
CC/C(=C(\c1ccccc1)c1ccc(OCCN(C)C)cc1)c1ccccc1 | ATP luminescence | 72 h | EC90 | 8400 nM
Cn1c(=O)c(NN=C2C(=O)Nc3ccc(F)cc32)nc2ccccc21 |  | 30 µM | inhibition | 48.1%
COc1ccc(C(=O)/C=C/c2cc3c(cc2Br)OCO3)cc1S(N)(=O)=O | SRB | 48 h | GI50 | 1900 nM
Cc1ccc2c(c1)C(=NNc1nc3ccccc3n(C)c1=O)C(=O)N2 |  | 30 µM | inhibition | 47.6%
COc1cccc(Oc2ccccc2NC(=O)CNC(=O)c2cccc3ccccc23)c1 | SRB | 48 h | GI50 | 110 nM
S=C([S][Au-][P+](CCCCCC[P+]([Au-][S]C(=S)n1cccn1)(c1ccccc1)c1ccccc1)(c1ccccc1)c1ccccc1)n1cccn1 |  |  | GI50 | 642 nM
COc1ccc(C(=O)/C=C/c2cccc(Br)c2)cc1S(N)(=O)=O | SRB | 48 h | GI50 | 1600 nM
